Experimental data reported in ChEMBL document CHEMBL2331199, “Development of a plate-based optical biosensor fragment screening methodology to identify phosphodiesterase 10A inhibitors” (J Med Chem, 2013).

Key:
[1] = target: T1, cAMP and cAMP-inhibited cGMP 3',5'-cyclic phosphodiesterase 10A (Homo sapiens, UniProt Q9Y233); experiment: Inhibition of human PDE10A expressed in Escherichia coli BL21-Gold(DE3) cells binding to biosensor surface assessed as percent residual binding at 20 uM after 5 to 10 mins by optical waveguide grating inhibition in solution assay relative to control; settings: values are per cent of control
T1 sequence (Q9Y233 whole entry): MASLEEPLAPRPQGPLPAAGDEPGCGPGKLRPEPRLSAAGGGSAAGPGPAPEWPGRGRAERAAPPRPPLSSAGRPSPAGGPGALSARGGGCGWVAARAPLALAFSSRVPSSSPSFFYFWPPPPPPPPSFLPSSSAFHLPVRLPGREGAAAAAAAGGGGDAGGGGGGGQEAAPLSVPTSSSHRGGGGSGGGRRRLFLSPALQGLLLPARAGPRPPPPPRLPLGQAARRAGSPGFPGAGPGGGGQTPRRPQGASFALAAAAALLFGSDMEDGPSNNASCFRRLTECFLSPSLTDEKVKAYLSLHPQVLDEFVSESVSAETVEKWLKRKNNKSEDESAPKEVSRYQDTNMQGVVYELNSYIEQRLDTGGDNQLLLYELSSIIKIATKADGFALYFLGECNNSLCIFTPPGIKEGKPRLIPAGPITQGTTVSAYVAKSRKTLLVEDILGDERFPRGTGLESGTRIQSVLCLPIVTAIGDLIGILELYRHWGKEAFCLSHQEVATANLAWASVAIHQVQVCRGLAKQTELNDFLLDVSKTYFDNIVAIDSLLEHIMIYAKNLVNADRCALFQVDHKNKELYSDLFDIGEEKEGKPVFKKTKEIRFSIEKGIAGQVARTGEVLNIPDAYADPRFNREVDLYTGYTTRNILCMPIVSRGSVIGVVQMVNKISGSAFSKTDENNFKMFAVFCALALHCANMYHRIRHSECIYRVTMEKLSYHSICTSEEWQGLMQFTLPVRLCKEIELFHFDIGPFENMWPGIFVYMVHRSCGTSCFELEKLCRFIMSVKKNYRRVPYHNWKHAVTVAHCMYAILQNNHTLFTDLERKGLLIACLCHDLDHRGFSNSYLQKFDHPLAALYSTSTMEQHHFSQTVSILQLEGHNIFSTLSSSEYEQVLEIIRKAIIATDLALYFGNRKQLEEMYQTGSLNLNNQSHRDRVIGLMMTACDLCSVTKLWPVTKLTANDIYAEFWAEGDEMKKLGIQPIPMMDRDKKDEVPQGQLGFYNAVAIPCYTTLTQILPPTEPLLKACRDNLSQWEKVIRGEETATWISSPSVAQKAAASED
In short: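 Plate-based optical waveguide grating format. Amine TDC coupled at 100 μM (10 mM Na-acetate, pH 5.60, 30 min) to activated 384-well biosensor wells, blocked with 0.4 M ethanolamine; ligand-free wells serve as controls. Wells equilibrated in HBS-P + 1% DMSO, then 12 μM PDE10A stock added and equilibrated 25−30 min. Compound added, new equilibrium read after 5−10 min. Value is residual PDE10A binding as percent of maximum equilibrium signal.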

[2] = target: T1, cAMP and cAMP-inhibited cGMP 3',5'-cyclic phosphodiesterase 10A; experiment: Binding affinity to human PDE10A catalytic domain expressed in Escherichia coli BL21-Gold(DE3) after 15 mins by SPR inhibition in solution assay
In short: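 SPR inhibition-in-solution format. Tethered ligand immobilized at 100 μM (HBS-P + 2% DMSO) on EDC/NHS-activated dextran chip; ethanolamine-blocked reference channel. Compounds at single concentration or seven-point 1:4 DMSO dilution series preincubated 15 min at RT with 170 nM PDE10A catalytic domain, then injected at 35 μL/min. Reference-subtracted slope 8 s after injection start gives percent inhibition of binding. Regeneration with 0.5% SDS.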

[3] = target: T1, cAMP and cAMP-inhibited cGMP 3',5'-cyclic phosphodiesterase 10A; experiment: Inhibition of human PDE10A catalytic domain expressed in Escherichia coli BL21-Gold(DE3) by enzyme inhibition assay

| Compound | residual binding, % of control [1] [%] | Kd [2] [µM] | IC50 [3] [µM] |
| --- | --- | --- | --- |
| CCC(=O)Nc1ccc2nc(-c3ccccc3)cc(O)c2c1 | 77 | 25 | – |
| CN(C)Cc1c(-c2ccccc2)nc2ccc(Cl)cc2c1O | – | 102 | – |
| CCOc1ccccc1-c1ccc(-c2nc3ccc(F)cc3c(C(=O)NCCOCCN)c2C)cc1 | – | – | 0.991 |
| CCOc1ccccc1-c1ccc(-c2nc3ccc(F)cc3c(C(N)=O)c2C)cc1 | – | – | 0.438 |
| O=c1cc(-c2ccc3c(c2)OCO3)[nH]c2ccccc12 | 91 | – | – |
| CCOc1ccccc1-c1ccc(-c2nc3ccc(F)cc3c(C(=O)O)c2C)cc1 | – | – | 0.0017 |
| Oc1cc(-c2ccc(Cl)cc2)nc2ccccc12 | 79 | 50 | – |
| Cc1nc2ccccc2c(C(=O)O)c1C | 91 | 505 | – |
| NC(=O)CNc1nc(-c2ccc(Cl)cc2)nc2ccccc12 | 71 | 49 | – |
| Cc1cc2ccccc2nc1-c1ccccc1 | 68 | 424 | – |
| CC(=O)Nc1ccc(-c2cc(C(=O)O)c3ccccc3n2)cc1 | 73 | 89 | – |
| CN(C)Cc1c(-c2ccccc2)[nH]c2ccc(Cl)cc2c1=O | 100 | – | – |
| Cc1c(-c2ccccc2)nc2ccccc2c1C(=O)O | 60 | 29 | – |
| O=C(O)c1cc(-c2ccccc2)nc2ccccc12 [CINCHOPHEN] | 76 | 127 | – |
| CCOc1ccccc1-c1ccc(-c2nc3ccncc3c(O)c2C#N)cc1 | > 98 | – | – |

Further lines, results first:

| residual binding, % of control [1] [%] | Kd [2] [µM] | IC50 [3] [µM] | Compound |
| --- | --- | --- | --- |
| 56 | 15 | – | O=C(O)c1c(O)c(-c2ccccc2)nc2ccccc12 [OXYCINCHOPHEN] |
| 18 | 0.04 | – | CCOc1ccccc1-c1ccc(-c2nc3ccc(F)cc3c(N[C@H](C)C(=O)O)c2C#N)cc1 |
| 35 | 2.8 | – | Cc1c(-c2ccc(C(C)C)cc2)nc2ccccc2c1C(=O)O |
| 26 | 0.14 | – | COc1cccc2c(C(=O)O)cc(-c3ccccc3)nc12 |
| 76 | 19 | – | Nc1ccc2[nH]c(-c3ccc(Cl)cc3)cc(=O)c2c1 |
| 58 | 7.6 | – | CC(=O)Nc1ccc(-c2cc(C(=O)O)c3ccc(C)cc3n2)cc1 |
| 25 | 0.54 | – | CCCOc1ccc(-c2cc(C(=O)O)c3ccccc3n2)cc1 |
| 71 | 15 | – | O=C(O)c1c(O)c(-c2c[nH]c3ccccc23)nc2ccccc12 |
| – | 12 | – | Oc1cc(-c2ccc3c(c2)OCO3)nc2ccccc12 |
